In the EternaBench riboswitch data:

System: MS2 coat protein
Test: apparent Kd, MS2 coat protein; higher = weaker binding; RNA-MaP array; FMN 200 µM where present
Summary of the method: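 SNAP-549-labelled MS2 coat protein, doubled from 0.7 or 1.5 nM to 3 µM, was titrated over designs transcribed by stalled E. coli RNA polymerase on Illumina sequencing-chip clusters. Titrations were run without and then with constant ligand in 100 mM Tris-HCl pH 7.5, 80 mM KCl, 4 mM MgCl2, BSA, DTT, yeast tRNA and Tween-20. The apparent Kd is the median of filtered per-cluster fits to green signal normalised to red-channel RNA signal and control-cluster median Fmax.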

[1] = designed as: OFF switch for flavin mononucleotide, no ligand
[2] = ligand present: flavin mononucleotide, designed as: OFF switch for flavin mononucleotide
[3] = designed as: ON switch for flavin mononucleotide, no ligand
[4] = ligand present: flavin mononucleotide, designed as: ON switch for flavin mononucleotide

Sequence	apparent Kd [1] [µM]	apparent Kd [2] [µM]	apparent Kd [3] [µM]	apparent Kd [4] [µM]
CUAAAGCGAGGAUAUACAAUAAAAGGGAAUAAGGGAAAAAAACAUGAGGAUCACCCAUGUAGAAGGCGCCGAAA	0.0322	0.0306		
AAGAAGUGAGGAUAUACGCGAACAAAAAAAAAAAAGAAAGCGUAGAAGGCACAUGAGGAUCACCCAUGUCAAAA	0.0261	0.0273		
UUUUACAUAGGAUAUAGUCUUUUUUACAUGAGGAUCACCCAUGUCUCUCUUUUUUUUUUUCUAGAAGGAUGUUUUU	0.0429	0.0309		
CGCAACAUACAGAAGGAGUAAAUUAGAAGUGUACUAGGAUAUGUAAACAUGAGGAUCACCCAUGUCGAAUGUGUUAUAGUUGCG	0.00824	0.00853		
CUCUUUAGUCAGGAUAUCGUGAGGCUAAUUAUACGAGAAGGGACGACAUGAGGAUCACCCAUGUGGUCUUAGAG	0.0174	0.0321		
AGUAUCACAGGAUAUACAUGAGUGAAAAAAGUAAAUCCACUACAUGAGGAUCACCCAUGUAGAAGGGUGAUACA	0.0657	0.0579		
GUUGCUUAUGAGAAGGCGAUCAUGAAACAUGAUCGAGGAUAUCAUGUAAACAUGAGGAUCACCCAUGUAUGGGUAUUAUGCAGC			0.32	0.0693
AGACAGUGAGGAUAUGCAGUCGGUGUCACCUGAUGAGAAGAACAUGAGGAUCACCCAUGUAGAAGGCACAGGAA	0.039	0.229		
UUUAUGUCAGGAUAUACAUGAGGAUCACCCAUGUAUAUCUUAAAAUAUACAUGGGUAUGUAGAAGGGACCUCCU	0.0865	0.0771		
UGGUUCUAGGGAGGAUAUGGGAAGAUACAUGAGGAUCACCCAUGUUUAAGAAUGCCGAGAGGCAACUAGAAGGCCCUAGUACCU			0.406	0.0203
UUACAGCAAGGAUAUACGGGCUGUGCUUUUCAUUUCUUACAACAUGAGGAUCACCCAUGUAGAAGGUGCAACUU	0.0348	0.0633		
GUGCUCGUGUAAGGAUAUGCAGCCGUUUCGGCUGCAGAAGGUACUAUAAUACAUGAGGAUCACCCAUGUCUCUAUUGUUUGGUG			0.12	0.153
CUAUGUUAGCAGGAUAUGCCAUUAUUCCUUUACGCAGAAGGGCUUACAUGAGGAUCACCCAUGUUACAUUUCAU	0.0141	0.0298		
UUUUAACAUGAGGAUCACCCAUGUGAGGAUAUCGAAAUUUAUAUUAAUAUUAAUUAAUCGAGAAGGCACAUUUU	0.106	0.113		
UUGGACGUCGUAGGAUAUGUAGGAUAUUCCUACAUGAGGAUCACCCAUGUUGACAUGGAAGAAGGACAGAAAGACGAUGUCCAU			0.333	0.00663
UCCAGGCGAGGAUAUACUUAGAUUUUUUCGUUUAGUCUCGAACAUGAGGAUCACCCAUGUAGAAGGUGCUUCAC	0.0456	0.042		
UGUCACCGUGCAGGAUAUGCCUGCACGUCGCGGGCAGAAGGGCACAUGAGGAUCACCCAUGUAGAGCUGGGCUCGUCAAGGGAG	0.00905	0.00985		
UGCAUGUAGGAGAAGGAGGACUUCAUGAGGAUCACCCAUGUGUUAGGACUUAGGAUAUUUGACGACAUGAGGAUCACCCAUGUG			0.0801	0.0719
AUUAUAUAGAUAGGAUAUAGAAUAUUAUUUUAACAUGAGGAUCACCCAUGUAACCUUAUGUGUAGCUAGAAGGAUCAUUUAUUA	0.0803	0.113		
UGGAUCAUCGGAGGAUAUCAUGUAGAUACAUGAGGAUCACCCAUGUCGUACGAGAGUACGGAGAUUGAGAAGGCCGAUGAUCCU			0.0316	0.0148
CACGUCCACACAGGAUAUGCUGGACUUUGUCCAGCAGAAGGGUGACAUGAGGAUCACCCAUGUAAAAGGACGUGUAUAUUUAAU			0.819	0.0621

Sequence	apparent Kd [1] [µM]	apparent Kd [2] [µM]	apparent Kd [3] [µM]	apparent Kd [4] [µM]
UUGAAUUUAAACAUGAGGAUCACCCAUGUGUCAUAGUUGAUAUAGGAUAUGUUUAUACUUUGAAAGCAGAAGGAUGACGAUACU			0.0189	0.0152
AAAAUGUCAGGAUAUUGUUAGUUUAGUUGUUUGUAUUAGUUCGAGAAGGGACAUGAGGAUCACCCAUGUUGAAA	0.0338	0.033		
UAGCAUUGCCUUUGGUAGUGCUUUACAUGAGGAUCACCCAUGUAGGAUAUGGUAGGCUUUGCUUACCAGAAGGACAUGAUAAUU	0.0529	0.166		
UAAUCUCAGAUAGGAUAUAUAGGAUGAUUUAAGACCGAACAUGAGGAUCACCCAUGUGAUUAUCUGUAGAAGGAUCAAUGACCC			0.285	0.246
CGGUACUUAGGAUAUACAUGAGGAUCACCCAUGUAGAGAAGGUGGGUGCCGUCCUGUAGUAGAAGGAAGAAUCG	0.0469	0.0558		
GAGGAGCAAGGAUAUACGAGGAUAUGGAAGGUUGGAGAGUGACAUGAGGAUCACCCAUGUAGAAGGUGCGAGGG	0.0537	0.0492		
UUUUUGUGAGGAUAUUAGUAGUAAAUAAAUAAAAUUACUACUGAGAAGGCACAUGAGGAUCACCCAUGUUCCUC	0.0336	0.254		
UGGUCCCAGCGUUUGCUGGCCGCUCCAGAAGGCGAUCCAACAUGAGGAUCACCCAUGUCACCGAUCGAGGAUAUGGUUAAGGAU			0.242	0.0255
CGCUACACCCAGAAGGACAUGAGGAUCACCCAUGUAGGAUAUGGGAGACACAGUCCCGUGUAGAGAAACUACGCUAGUGUAGCG			0.344	0.112
ACAUGAGGAUCACCCAUGUAGAAUGGAGAAGGUAGAUACUUGUGACUCACCCAUGUACAUAGGACUAAGGAUAUUCUAAUAAUU			0.0944	0.0542
GGGCCGAUAGGAUAUACAUGAGGAUCACCCAUGUAUGCUUAGAAGCGGCAAUCCUUAUGUAGAAGGGUCAGGCU	0.0371	0.0334		
UGAUAGGACAGAGGAUAUACGGAUAGGAUCUACUAUCAAACAGGUCCUACAUGAGGAUCACCCAUGUAGAAGGCUGUCCUAUCU	0.0229	0.111		
GUCGUGUGAGGAUAUGGAUAGACGCAGUGACAGUCAGCGACCUAGAAGGCACAUGAGGAUCACCCAUGUAUGUG	0.0472	0.1		
AUAAUACAUGAGGAUCACCCAUGUAAUUUAACUUGUAAGAUCAAGGAUAUCAGCUCGAAUAGAGCUGAGAAGGUGAUCACAUGU			0.169	0.295
UAUUUAUAAUAUAUUAACAUGAGGAUCACCCAUGUCGCUAGACAGGAUAUAUUUUAUUUUUUUAAGUAGAAGGGUCAUAUAUUU			0.068	0.0859
GUGGUUCUCGUAGGAUAUGUAGGAUAUGCCUACAUGAGGAUCACCCAUGUUCGCAUGGCAGAAGGACAGAAGGACGAUCACCAG			0.0546	0.0277
UCGCCAGGUACAGGAUAUGUGGAUCAGUCAAGUAACUUGCUGAACAUGAGGAUCACCCAUGUAUCACAGAAGGGUGCCUCAAAA			0.199	0.0108
GAGCUUGAUGAGAAGGGUUACAUGAGGAUCACCCAUGUCGACCUUGGCGUAACAGGAUAUCAUCGGGCUCUGUGCGUUGACACA	0.027	0.121		
UUGGCAACGUAGAAGGGUGACAUGAGGAUCACCCAUGUGCCGAUAUAUCUCGAGAUAUGUCGGCCACAGGAUAUACGUGCCAUC			0.0359	0.0352
AAAUUUUGUCAAGGAUAUGUAUAAAAGAGAAGAAAACAUGAGGAUCACCCAUGUAUAUGGUGGGAACAGAAGGUGAAUAAGUAA	0.164	0.154		
GCUGACGAUGUAGGAUAUCUCGACGAUAAGUCGAGAGAAGGACAUGAGGAUCACCCAUGUAAACUCACGUCAGCGAGGAAACUC	0.0161	0.0172		
